Experiment [1] concerns the target T1, Phosphoglycerate mutase 1 (Homo sapiens, UniProt P18669). The experiment in a line: Inhibition of recombinant PGAM1 (unknown origin) using 3-PG as substrate preincubated for 2 mins followed by substrate addition. The gist of the method:
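Recombinant PGAM1 plus compound (DMSO) in 50 mM Tris pH 8.0, preincubated 2 min at room temperature. Started with 3PG (200 mM stock); NADH oxidation read as OD340 decrease. IC50 from triplicates, mean ± sd.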
Target sequence in this assay (P18669 whole entry): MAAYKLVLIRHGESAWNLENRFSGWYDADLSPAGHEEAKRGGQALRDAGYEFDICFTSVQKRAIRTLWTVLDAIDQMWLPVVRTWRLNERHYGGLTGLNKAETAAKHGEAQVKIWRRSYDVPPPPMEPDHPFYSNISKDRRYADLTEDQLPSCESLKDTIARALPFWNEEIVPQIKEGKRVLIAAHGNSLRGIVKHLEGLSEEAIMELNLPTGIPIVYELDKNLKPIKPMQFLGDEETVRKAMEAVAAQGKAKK

For experiment [2], the target named is T1, Phosphoglycerate mutase 1. The experiment in a line: Inhibition of recombinant PGAM1 (unknown origin) at 20 uM using 3-PG as substrate preincubated for 2 mins followed by substrate addition relative to control. In a few lines: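 Same coupled PGAM1 assay: recombinant enzyme preincubated 2 min at room temperature with compound in 50 mM Tris pH 8.0. Enolase/PK/LDH mix with ADP, MgCl2, KCl and NADH added, then 3PG (200 mM stock) to start. OD340 decrease measured; inhibition ratio recorded at 20 µM.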
Target sequence in this assay (P18669 2-254 limits assumed): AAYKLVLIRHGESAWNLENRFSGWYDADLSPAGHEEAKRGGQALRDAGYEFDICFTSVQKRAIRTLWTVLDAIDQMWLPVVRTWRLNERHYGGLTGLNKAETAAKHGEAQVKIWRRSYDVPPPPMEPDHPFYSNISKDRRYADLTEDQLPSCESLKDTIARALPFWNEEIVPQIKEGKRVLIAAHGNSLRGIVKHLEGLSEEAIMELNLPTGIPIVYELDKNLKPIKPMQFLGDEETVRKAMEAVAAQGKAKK

For experiment [3], the species on record is Homo sapiens. The experiment in a line: Inhibition of enolase (unknown origin) at 5 uM using 2-PG relative to control. In a few lines:
(§1)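 PGAM1 omitted to test the downstream coupling enzymes. Compound (0.5 mM stock) preincubated 2 min at room temperature in 50 mM Tris pH 8.0. OD340 decrease read; inhibition ratio at 5 µM.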

The species entered for experiment [4] is Homo sapiens. As to the kind of experiment: Inhibition of pyruvate kinase (unknown origin) at 5 uM using 2-PG relative to control. The gist of the method: as §1
The target in experiment [5] is L-lactate dehydrogenase (Homo sapiens) (UniProt V9HWB9). As to the kind of experiment: Inhibition of LDH (unknown origin) at 5 uM using 2-PG relative to control. In a few lines: as §1
The test system of the next experiment is NCI-H1299. As to the kind of experiment: Antiproliferative activity against human H1299 cells after 72 hrs by MTT assay. It counts as functional, cell-based. Conditions: NCI-H1299, 72 h. In a few lines:
(§2)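 MTT assay: 2 × 10^3 cells per well, cultured 24 h at 37 °C. Compound then added for 72 h at 37 °C, followed by 0.5 mg mL-1 MTT for 4 h. Formazan dissolved in DMSO and absorbance read at 570 nm. IC50 from triplicate experiments, mean ± sd.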
For orientation: Tetrazolium dyes change colour on reduction, which living cells bring about.

Another experiment deals with MCF7. The experiment in a line: Antiproliferative activity against human MCF7 cells after 72 hrs by MTT assay. The class given is functional, cell-based. The conditions noted are these: MCF7, 72 h. The gist of the method:
as §2

The test system of a further experiment is PANC-1. As to the kind of experiment: Antiproliferative activity against human PANC1 cells after 72 hrs by MTT assay. It counts as functional, cell-based. Conditions: PANC-1, 72 h. The gist of the method:
as §2

Usually IC50 stands for the midpoint of a concentration-inhibition curve. In general, inhibition refers to the relative decrease from the control value, in per cent. As to `COc1c(NS(=O)(=O)Cc2ccccc2)cc2oc3cccc(OC)c3c(=O)c2c1O`, in experiment [1], the IC50 was over 20 µM. In addition, the inhibition in experiment [2] was under 10%.

Consider `COc1c(NS(=O)(=O)c2cccc(C#N)c2)cc2oc3cccc(OC)c3c(=O)c2c1O`, for which the IC50 in experiment [1] is over 20 µM. Also, in experiment [2], the inhibition was under 10%.

With `COc1c(NS(=O)(=O)c2ccc3ccccc3c2)cc2oc3cccc(OC)c3c(=O)c2c1O`, the IC50 in experiment [1] was over 20 µM. The inhibition in experiment [2] was under 10%.

As to `COc1c(NS(=O)(=O)c2ccc(N3CCCC3)cc2)cc2oc3cccc(OC)c3c(=O)c2c1O`, the IC50 in experiment [1] was over 20 µM. The inhibition in experiment [2] was under 10%.

On to `COc1c(NS(=O)(=O)c2ccc(C)cc2)cc2oc3cccc(OC)c3c(=O)c2c1O`, for which, in experiment [1], the IC50 is over 20 µM. The inhibition in experiment [2] was under 10%.

Take `O=c1c2c(O)cccc2oc2cc(NS(=O)(=O)c3ccc(C(F)(F)F)cc3)c(O)c(O)c12`: the IC50 in experiment [1] was 3.5 µM; with NCI-H1299, 10.3 µM; in the experiment on MCF7 it was 30.2 µM; in the experiment with PANC-1 it was 58.5 µM. The inhibition (in the experiment filed under Homo sapiens [3]; in the experiment listed under Homo sapiens [4]; in experiment [5]) was -1% in each case.

Take `COc1c(NS(=O)(=O)c2ccc(C(F)(F)F)cc2)cc2oc3cccc(OC)c3c(=O)c2c1O`: the IC50 in experiment [1] is over 20 µM. Besides, the inhibition in experiment [2] was under 10%.

`COc1c(NS(=O)(=O)c2cc(C(F)(F)F)ccc2C(F)(F)F)cc2oc3cccc(OC)c3c(=O)c2c1O`: the IC50 in experiment [1] was over 20 µM. Also, in experiment [2], the inhibition was under 10%.

Take `N#Cc1ccc(S(=O)(=O)Nc2cc3oc4cccc(O)c4c(=O)c3c(O)c2O)cc1`: the IC50 in experiment [1] is 4.2 µM; in the experiment with NCI-H1299, over 40 µM; with MCF7, 40.1 µM; with PANC-1, over 200 µM. Further, the inhibition (in the experiment listed under Homo sapiens [3]; in the experiment filed under Homo sapiens [4]; in experiment [5]) was 10% throughout.

Regarding `O=c1c2c(O)cccc2oc2cc(NS(=O)(=O)c3ccc(I)cc3)c(O)c(O)c12`, the IC50 in experiment [1] came to 1.9 µM; in the experiment with NCI-H1299, 24.3 µM; in the experiment on MCF7, 13.5 µM; in the experiment with PANC-1, 34.5 µM. Besides, the inhibition (in the experiment listed under Homo sapiens [3]; in the experiment filed under Homo sapiens [4]; in experiment [5]) was 11% in each case.

Turning to `O=c1c2c(O)cccc2oc2cc(NS(=O)(=O)c3ccc(Cl)cc3)c(O)c(O)c12`, the IC50 in experiment [1] amounted to 3.6 µM; in the experiment on NCI-H1299 it was 10.2 µM; with MCF7, 15.5 µM; in the experiment with PANC-1, 91.4 µM. The inhibition (in the experiment filed under Homo sapiens [3]; in the experiment filed under Homo sapiens [4]; in experiment [5]) was 15% each time.

With `COc1c(NS(=O)(=O)c2cccc3ccccc23)cc2oc3cccc(OC)c3c(=O)c2c1O`, the IC50 in experiment [1] was over 20 µM. Also, the inhibition in experiment [2] is under 10%.

With `O=c1c2c(O)cccc2oc2cc(NS(=O)(=O)c3ccc4ccccc4c3)c(O)c(O)c12`, the IC50 in experiment [1] is 1.6 µM; in the experiment with NCI-H1299 it was 22.6 µM; with MCF7, 43.3 µM; in the experiment with PANC-1, over 200 µM. Also, the inhibition (in the experiment filed under Homo sapiens [3]; in the experiment listed under Homo sapiens [4]; in experiment [5]) was 9% in each case.

In the case of `COc1c(NS(=O)(=O)c2ccc(C(C)(C)C)cc2)cc2oc3cccc(OC)c3c(=O)c2c1O`, the IC50 in experiment [1] is over 20 µM. The inhibition in experiment [2] was under 10%.

`CC(C)(C)c1ccc(S(=O)(=O)Nc2cc3oc4cccc(O)c4c(=O)c3c(O)c2O)cc1`: the IC50 in experiment [1] is 2.6 µM; with NCI-H1299 it was 10.7 µM; in the experiment on MCF7, 13.4 µM; in the experiment with PANC-1, over 200 µM. Moreover, the inhibition (in the experiment listed under Homo sapiens [3]; in the experiment listed under Homo sapiens [4]; in experiment [5]) was 1% throughout.

With `Cc1ccc(S(=O)(=O)Nc2cc3oc4cccc(O)c4c(=O)c3c(O)c2O)cc1`, the concentration for half-maximal inhibition (IC50) in experiment [1] turned out to be 7.2 µM; in the experiment on NCI-H1299, 13.2 µM; in the experiment on MCF7, 44.9 µM; with PANC-1 it was 20.7 µM. The inhibition (in the experiment listed under Homo sapiens [3]; in the experiment listed under Homo sapiens [4]; in experiment [5]) was 2% in each case.

As to `COc1c(NS(=O)(=O)c2ccc(F)cc2)cc2oc3cccc(OC)c3c(=O)c2c1O`, in experiment [1], the IC50 is over 20 µM. Further, the inhibition in experiment [2] was under 10%.

`O=c1c2c(O)cccc2oc2cc(NS(=O)(=O)c3ccc(-c4ccccc4)cc3)c(O)c(O)c12`: the IC50 in experiment [1] is 1.2 µM; with NCI-H1299, 12.9 µM; in the experiment on MCF7, 44.9 µM; with PANC-1 it was over 200 µM. Moreover, the inhibition (in the experiment listed under Homo sapiens [3]; in the experiment filed under Homo sapiens [4]; in experiment [5]) was 8% in each case.

For the compound `N#Cc1cccc(S(=O)(=O)Nc2cc3oc4cccc(O)c4c(=O)c3c(O)c2O)c1`, the IC50 in experiment [1] was 2.1 µM; in the experiment with NCI-H1299 it was 53 µM; with MCF7 it was 18.4 µM; in the experiment on PANC-1, over 200 µM. In addition, the inhibition (in the experiment filed under Homo sapiens [3]; in the experiment listed under Homo sapiens [4]; in experiment [5]) was 13% in each case.

As to `COc1c(NS(=O)(=O)c2ccccc2)cc2oc3cccc(OC)c3c(=O)c2c1O`, the IC50 in experiment [1] is over 20 µM. The inhibition in experiment [2] is under 10%.

With `O=c1c2c(O)cccc2oc2cc(NS(=O)(=O)c3cccc(OC(F)(F)F)c3)c(O)c(O)c12`, the IC50 in experiment [1] came to 5.8 µM; in the experiment on NCI-H1299, 13.9 µM; in the experiment with MCF7 it was 20.5 µM; in the experiment on PANC-1 it was 116 µM. For the same compound, the inhibition (in the experiment listed under Homo sapiens [3]; in the experiment listed under Homo sapiens [4]; in experiment [5]) was 12% throughout.

As to `O=c1c2c(O)cccc2oc2cc(NS(=O)(=O)c3ccc(N4CCCCC4)cc3)c(O)c(O)c12`, the IC50 was 1 µM in experiment [1], 8.1 µM with NCI-H1299, 47.6 µM with MCF7 and over 200 µM in the experiment with PANC-1. In addition, the inhibition (in the experiment filed under Homo sapiens [3]; in the experiment filed under Homo sapiens [4]; in experiment [5]) was 5% throughout.

As to `COc1c(NS(=O)(=O)c2ccc(C3CCCCC3)cc2)cc2oc3cccc(OC)c3c(=O)c2c1O`, the IC50 in experiment [1] was over 20 µM. In addition, the inhibition in experiment [2] is under 10%.

Turning to `COc1c(NS(=O)(=O)c2ccc(C#N)cc2)cc2oc3cccc(OC)c3c(=O)c2c1O`, the IC50 in experiment [1] is over 20 µM. For the same compound, the inhibition in experiment [2] was under 10%.

For `COc1c(NS(=O)(=O)c2ccc(Br)cc2)cc2oc3cccc(OC)c3c(=O)c2c1O`, the IC50 in experiment [1] is over 20 µM. The inhibition in experiment [2] is under 10%.

Take `COc1c(NS(=O)(=O)c2ccc(I)cc2)cc2oc3cccc(OC)c3c(=O)c2c1O`: the IC50 in experiment [1] was over 20 µM. Besides, the inhibition in experiment [2] was under 10%.

Take `COc1c(NS(=O)(=O)c2ccc(N3CCCCC3)cc2)cc2oc3cccc(OC)c3c(=O)c2c1O`: the IC50 in experiment [1] was over 20 µM. Besides, the inhibition in experiment [2] was under 10%.

Turning to `COc1c(NS(=O)(=O)c2ccc(Cl)cc2)cc2oc3cccc(OC)c3c(=O)c2c1O`, in experiment [1], the IC50 was over 20 µM. Further, the inhibition in experiment [2] is under 10%.

Take `COc1c(NS(=O)(=O)c2cccc(OC(F)(F)F)c2)cc2oc3cccc(OC)c3c(=O)c2c1O`: in experiment [1], the IC50 was over 20 µM. For the same compound, the inhibition in experiment [2] was under 10%.

As for `COc1c(NS(=O)(=O)c2ccc(-c3ccccc3)cc2)cc2oc3cccc(OC)c3c(=O)c2c1O`, the IC50 in experiment [1] was over 20 µM. In addition, the inhibition in experiment [2] was under 10%.

Values taken from ChEMBL document CHEMBL4219134, “Xanthone derivatives as phosphoglycerate mutase 1 inhibitors: Design, synthesis, and biological evaluation” (Bioorg Med Chem, 2018).
